{
  "source": "paper PMC3248997",
  "about": "(Bioorganic & medicinal chemistry, 2011)",
  "key": {"[1]": {"system": "COX activity (PGE2 and 6-keto-PGF1α formation) in brain homogenates", "test": "Inhibition of COX activity in tissue extract", "type": "biochemical, C57BL/6 mice", "outline": "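C57BL/6 mouse brain homogenate prepared on ice in 50 mM Tris pH 7.4 with 1 mM phenol and protease inhibitors. 20 µg homogenate preincubated with test compound or vehicle. 150 µM arachidonic acid added at 37°C. Stopped after 5 min by acidifying to pH 2.5 with formic acid and chilling. Prostanoids extracted with ethyl acetate/hexane (7:1). PGE2 and 6-keto-PGF1α quantified by GC-MS/MS.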"}, "[2]": {"system": "PGE2 formation in brain tissue from COX-1−/− mice", "type": "biochemical", "settings": "0.8 µM; brain tissue from LPS stimulated COX-1−/− mice"}, "[3]": {"settings": "in vivo"}, "[4]": {"settings": "cited from earlier work"}, "[5]": {"settings": "intracerebroventricular injection of 10 nmol; cited from earlier work"}, "[6]": {"settings": "cited from earlier work", "remark": "listed apart in the source"}, "[7]": {"system": "COX-2 in murine macrophages", "settings": "unclear which pyrazolone(s) were added; cited from earlier work"}, "[8]": {"system": "COX-2 in primary human leukocytes", "settings": "unclear which pyrazolone(s) were added; cited from earlier work"}},
  "note": "Where two headings read alike, the source gives them in different places.",
  "data": [
    {"smiles": "CCCCC/C=C\\C/C=C\\C/C=C\\C/C=C\\CCCC(=O)N(C)c1c(C)n(C)n(-c2ccccc2)c1=O", "note": "[compound 5, (5Z,8Z,11Z,14Z)-Icosa-5,8,11,14-tetraenoic acid (1,5-dimethyl-3-oxo-2-phenyl-2,3-dihydro-1H-pyrazol-4-yl)-methyl-amide]", "values": [
      {"measurement": "lowering of IC50 by the FAAH inhibitor URB532", "setting": "[1]; inhibition of PGE2 formation in mouse brain homogenates", "result": "more than 200 fold"},
      {"measurement": "formation of PGE2", "setting": "[2]", "result": "did not observe any formation of PGE2"},
      {"measurement": "formation in brain of FAAH−/− mice as compared to wild type mice", "setting": "dipyrone for 5 days", "result": "less than 2%"},
      {"measurement": "amount in mouse brain cell homogenates", "setting": "representative chromatogram, Figure 9 B", "result": 2.4, "unit": "pg/sample"}
    ]},
    {"smiles": "CCCCC/C=C\\C/C=C\\C/C=C\\C/C=C\\CCCC(=O)Nc1c(C)n(C)n(-c2ccccc2)c1=O", "note": "[compound 6, (5Z,8Z,11Z,14Z)-Icosa-5,8,11,14-tetraenoic acid (1,5-dimethyl-3-oxo-2-phenyl-2,3-dihydro-1H-pyrazol-4-yl)-amide]", "values": [
      {"measurement": "effect on PGE2 formation", "setting": "[1]; brain homogenates, concentration range 100 nM to 100 µM", "result": "no effect"},
      {"measurement": "amount in mouse brain cell homogenates", "setting": "[3]; C57BL/6, mouse", "result": 39, "unit": "pg/sample"},
      {"measurement": "formation in brain of FAAH−/− mice as compared to wild type mice", "setting": "[3]; FAAH−/− knockout compared with wild type (C57BL/6), mouse, 5 days", "result": "about 6%"}
    ]},
    {"smiles": "Cc1c(N)c(=O)n(-c2ccccc2)n1C", "note": "[compound 3, 4-aminoantipyrine]", "values": [
      {"measurement": "concentration in the cerebrospinal fluid", "setting": "[4]", "result": "1000 to 7000", "unit": "ng/mL"}
    ]},
    {"smiles": "CCCCC/C=C\\C/C=C\\C/C=C\\C/C=C\\CCCC(=O)Nc1ccc(O)cc1", "note": "[AM404, N-arachidonoylaminophenol]", "values": [
      {"measurement": "antinociception", "setting": "[5]", "result": "Antinociception was observed"}
    ]},
    {"smiles": "CNc1c(C)n(C)n(-c2ccccc2)c1=O", "note": "[compound 2, 4-methylaminoantipyrine]", "values": [
      {"measurement": "bioavailability", "setting": "[6]; after oral administration of dipyrone", "result": 85, "unit": "%"},
      {"measurement": "average elimination half-life (t1/2)", "setting": "[6]", "result": "2.6 to 3.5", "unit": "h"},
      {"measurement": "tmax", "setting": "[6]; time to maximal systemic concentrations", "result": "1.2 to 2.0", "unit": "h"},
      {"measurement": "concentration in the cerebrospinal fluid", "setting": "[4]", "result": "5000 to 30000", "unit": "ng/mL"}
    ]},
    {"smiles": "Cc1c(N(C)CS(=O)(=O)[O-])c(=O)n(-c2ccccc2)n1C.[Na+]", "note": "[compound 1, sodium N-(2,3-dimethyl-5-oxo-1-phenyl-3-pyrazolin-4-yl)-N-methylaminomethanesulphonate]", "values": [
      {"measurement": "time detectable in the serum", "setting": "[6]; following intravenous administration", "result": "about 15 min"},
      {"measurement": "detectability in the serum after oral intake", "setting": "[6]; oral intake", "result": "not detectable"},
      {"measurement": "activity against COX-2", "setting": "[7]", "result": "approximately 12 µg ml^−1"},
      {"measurement": "activity against COX-2", "setting": "[8]", "result": "~21", "unit": "µg/mL"}
    ]}
  ]
}
